Published values gathered from unrelated publications.
Lines come from different studies, so protocols differ.
Target: 5-hydroxytryptamine receptor 2B (HTR2B, Homo sapiens, UniProt P41595)

Structure (SMILES) | effect on | action | technique | endpoint | value
O=C1c2ccccc2CCN1CCCCN1CCN(c2cccc(Cl)c2Cl)CC1 | ligand displacement | – | radioligand | Ki | 1.8 nM
Cc1ccc2cccc(N3CCN(CCCCOc4ccc5sc(C(C)C)nc5c4)CC3)c2n1 | cell-free assay | – | radioligand | Ki | 43 nM
CNC(=O)[C@@]12C[C@@H]1[C@@H](n1cnc3c(NCCc4ccccc4)nc(I)nc31)[C@H](O)[C@@H]2O | cell-free assay | – | radioligand | Ki | 117 nM
CC(C)c1nc2cc(OCCCCN3CCN(c4cccc5c4OCCO5)CC3)ccc2s1 | cell-free assay | – | radioligand | Ki | 32 nM
Cc1cc(NC(=O)Nc2ccc3c(ccn3C)c2)sn1 | ligand displacement | – | radioligand | IC50 | 160 nM
CCCC[C@H](NC(=O)[C@H](C)c1c(C)[nH]c2ccc(O)cc12)c1ncc(-c2cc3ccccc3nc2OC)[nH]1 | ligand displacement | – | – | IC50 | 740 nM
CCOC(=O)[C@@]12C[C@@H]1[C@@H](n1cnc3c(N[C@H](C4CCC4)C4CC4)nc(I)nc31)[C@H](O)[C@@H]2O | calcium signal | antagonist | – | Kb | 1.74 nM
CCOCc1nc(O)c(-c2nnc(Cc3ccc(Cl)cn3)o2)c(O)c1-c1c(OC)cccc1OC | ligand displacement | – | radioligand | IC50 | > 30000 nM
COCCN(CCOC)C(=O)[C@@]12C[C@@H]1[C@@H](n1cnc3c(NC(C4CC4)C4CC4)nc(Cl)nc31)[C@H](O)[C@@H]2O | ligand displacement | – | radioligand | Ki | 1230 nM
CCCCN1CCC(COC(=O)c2ccc(N)c(OCF)c2)CC1 | cell-free assay | – | radioligand | Ki | > 10000 nM
